# Assay results: ChEMBL document CHEMBL4373638, “Anthranilic amide and imidazobenzothiadiazole compounds disrupt Mycobacterium tuberculosis membrane potential” (Medchemcomm, 2019)
# Calls of active or inactive are those of the source. The calls are words filed in the database; no cut-off is given here.
# Tests used:
# [1] = tested on: Mycobacterium tuberculosis; assay: Disruption of membrane potential loss in Mycobacterium tuberculosis H37Rv at < MBC concentration at pH 4.5 after 15 mins measured at pH 6.8 by DiOC2 probe based fluorescence assay; type: functional, organism-based
# [2] = tested on: Mycobacterium tuberculosis; assay: Disruption of membrane potential loss in Mycobacterium tuberculosis H37Rv at MBC concentration at pH 4.5 after 15 mins measured at pH 5.6 by DiOC2 probe based fluorescence assay; type: functional, organism-based
# Procedure, shortened: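 Mid-log Mtb grown in 7H9-OADC-Tw, concentrated to OD590 ~1.0 in 7H9-Tw adjusted to assay pH (6.8 or 5.6), loaded with 15 μM DiOC2 for 20 min at RT, washed, then exposed to 2-fold serial dilutions for 15 min at RT; red (488/650 nm) to green (488/530 nm) fluorescence ratio; CCCP positive, DMSO vehicle controls; representative of two runs.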
# HepG2 [3] = assay: Disruption of mitochondrial membrane potential in human HepG2 cells at less than IC50 concentration after 30 mins by DiOC2 probe based fluorescence assay; type: ADME, cell-based; details: hepg2, 0.5 h
# [4] = tested on: Mycobacterium tuberculosis; assay: Antitubercular activity against non-replicating Mycobacterium tuberculosis H37Rv assessed as microbial killing at 115 to 230 uM at pH 5.5; type: functional, organism-based; details: TDE = time-dependent effect
# Procedure, shortened: (§1)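 Non-replicating kill kinetics: late-log H37Rv (OD590 0.6–1.0) resuspended in phosphate citrate buffer with 0.05% tyloxapol, inoculated at ~10⁶ CFU mL⁻¹, compound added (2% DMSO final), incubated standing at 37 °C; aliquots plated for CFU every 7 days, plates counted after 4 weeks at 37 °C.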
# [5] = tested on: Mycobacterium tuberculosis; assay: Antitubercular activity against non-replicating Mycobacterium tuberculosis H37Rv assessed as microbial killing at 145 to 290 uM at pH 5.5; type: functional, organism-based; details: TDE = time-dependent effect; procedure, shortened: as §1
# HepG2 [6] = assay: Disruption of mitochondrial membrane potential in human HepG2 cells up to 200 uM after 30 mins by DiOC2 probe based fluorescence assay; type: ADME, cell-based; details: hepg2, 0.5 h
# [7] = tested on: Mycobacterium tuberculosis; assay: Antitubercular activity against non-replicating Mycobacterium tuberculosis H37Rv assessed as microbial killing at 130 to 260 uM at pH 5.5; type: functional, organism-based; details: TDE = time-dependent effect; procedure, shortened: as §1
# [8] = tested on: Mycobacterium tuberculosis; assay: Antitubercular activity against non-replicating Mycobacterium tuberculosis H37Rv assessed as log reduction in CFU at 10 to 100 uM at pH 4.5 to 6.8 after 7 days; type: functional
# [9] = tested on: Mycobacterium tuberculosis; assay: Antitubercular activity against Mycobacterium tuberculosis H37Rv infected in mouse RAW264.7 cells; type: functional, organism-based
# RAW264.7 = assay: Cytotoxicity against mouse RAW264.7 cells; type: cell-based
# [10] = tested on: Mycobacterium tuberculosis; assay: Antitubercular activity against non-replicating Mycobacterium tuberculosis H37Rv assessed as microbial killing at 125 to 250 uM at pH 5.5; type: functional, organism-based; details: TDE = time-dependent effect; procedure, shortened: as §1
compound,measurement,setting,value
CN(C(=O)c1ccccc1NS(=O)(=O)c1ccc(Br)cc1)c1ccc(Cl)cc1Cl,Activity,[1],Active
same,Activity,[2],Active
same,Activity,HepG2 [3],Toxic
Cc1nnc(Sc2ccc3nsnc3c2[N+](=O)[O-])s1,Activity,HepG2 [3],Toxic
O=C(Nc1ccc(Cl)cc1)c1ccccc1NS(=O)(=O)c1ccc(Br)cc1,Activity,[4],Tde
CS(=O)(=O)Nc1ccccc1C(=O)Nc1ccc(Cl)cc1Cl,Activity,[5],Tde
O=[N+]([O-])c1c(Sc2ccccn2)ccc2nsnc12,Activity,HepG2 [3],Toxic
NC(=O)c1ccccc1NS(=O)(=O)c1ccc(Br)cc1,Activity,[2],inactive
same,Activity,HepG2 [6],Non-Toxic
CCCCNC(=O)c1ccccc1NS(=O)(=O)c1ccc(Br)cc1,Activity,[1],Active
same,Activity,[2],Active
same,Activity,HepG2 [3],Toxic
O=C(Nc1ccccc1)c1ccccc1NS(=O)(=O)c1ccc(Br)cc1,Activity,[2],Active
same,Activity,HepG2 [3],Toxic
O=C(Nc1ccccn1)c1ccccc1NS(=O)(=O)c1ccc(Br)cc1,Activity,[7],Tde
CCNc1ccccc1C(=O)Nc1ccc(Cl)cc1Cl,Activity,[2],Active
same,Activity,HepG2 [6],Non-Toxic
O=C(Nc1ccc(Cl)cc1Cl)c1ccccc1NS(=O)(=O)c1ccc(Br)cc1,Activity,[1],Active
same,Activity,[2],Active
O=[N+]([O-])c1cc2nc(C(F)(F)F)[nH]c2c2nsnc12,Activity,[8],>4 log10CFU
CCN(C)c1ccccc1C(=O)Nc1ccc(Cl)cc1Cl,Activity,[9],Active
same,Activity,RAW264.7,Toxic
Cc1ccc(S(=O)(=O)Nc2ccccc2C(=O)Nc2ccc(Cl)cc2Cl)cc1,Activity,[10],Tde
